Converted amounts (≈) assume the structure as drawn. The source made the active and inactive calls. The rule behind the calls is not given here.
Assays:
[1] = test system: Escherichia coli; test: Antibacterial activity against NEO-sensitive Escherichia coli harboring TolC mutant after 15 to 20 hrs by CLSI protocol based microdilution assay; assay type: functional
In short: (§1)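 CLSI broth microdilution on exponential-phase bacteria at ~3×10^5 cells/mL in cation-adjusted Mueller-Hinton broth. Serial 2-fold dilutions gave final concentrations of 50 to 0.78 μM; compound stocks were 10× in 10% DMSO. Incubated at 37 °C for 15-20 h, growth read at A595. Percent inhibition averaged over triplicates; MIC in μM.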

[2] = test system: Staphylococcus aureus; test: Antibacterial activity against methicillin-resistant Staphylococcus aureus SU-5 after 15 to 20 hrs by CLSI protocol based microdilution assay; assay type: functional; in short: as §1
[3] = test system: Staphylococcus aureus; test: Antibacterial activity against NEO-sensitive Staphylococcus aureus harboring NorA mutant after 15 to 20 hrs by CLSI protocol based microdilution assay; assay type: functional; in short: as §1
[4] = test system: Staphylococcus epidermidis; test: Antibacterial activity against NEO-sensitive Staphylococcus epidermidis 12384 after 15 to 20 hrs by CLSI protocol based microdilution assay; assay type: functional; in short: as §1
[5] = test system: Staphylococcus aureus; test: Antibacterial activity against NEO-sensitive Staphylococcus aureus C1 after 15 to 20 hrs by CLSI protocol based microdilution assay; assay type: functional
In short: (§2)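 CLSI broth microdilution MIC in triplicate on exponential-phase cells, ~3×10^5 cells per mL in cation-adjusted Mueller-Hinton broth. Compound was added from 10× stocks in 10% DMSO as serial 2-fold dilutions, final 50 to 0.78 μM. Plates were incubated at 37 °C, humidified, 15-20 h. Growth was read as absorbance at 595 nm, and percent inhibition was averaged over triplicates.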

[6] = test system: Staphylococcus aureus; test: Antibacterial activity against NEO-sensitive Staphylococcus aureus C2 after 15 to 20 hrs by CLSI protocol based microdilution assay; assay type: functional; in short: as §2
[7] = test system: Escherichia coli; test: Antibacterial activity against NEO-sensitive Escherichia coli ATCC 25922 after 15 to 20 hrs by CLSI protocol based microdilution assay; assay type: functional; in short: as §1
[8] = Toxicity in Caenorhabditis elegans infected with methicillin-resistant Staphylococcus aureus assessed as effect on nematode larvae viability by measuring decrease in formazan production at 6.25 to 50 uM after 24 hrs by MTT assay relative to control
[9] = test system: Staphylococcus aureus; test: Antibacterial activity against methicillin-resistant Staphylococcus aureus 33591 after 15 to 20 hrs by CLSI protocol based microdilution assay; assay type: functional; in short: as §1
[10] = test system: Mycolicibacterium smegmatis; test: Antibacterial activity against NEO-sensitive Mycobacterium smegmatis after 15 to 20 hrs by CLSI protocol based microdilution assay; assay type: functional; in short: as §1
[11] = biological target: Ribosomal RNA A-site; test: Displacement of F-NEO from human cytosolic rRNA-A site after 10 to 20 mins by fluorescence assay; assay type: nucleic-acid assay
In short: (§3)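 A 100 nM F-NEO:A-site RNA complex in 10 mM HEPES, 50 mM NaCl, 0.04 mM EDTA, pH 7.0 was titrated with 2-fold dilutions of ligand from 20 to 0.009 μM, or from 60 or 40 μM for weaker ligands. Incubated 10-20 min at room temperature, fluorescence read at ex 485/em 525 nm. IC50 from dose-response curve fit.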

[12] = test system: Ribosomal RNA A-site; test: Binding affinity to rRNA-A site in human MDA-MB-231 cells assessed as inhibition of protein translation; assay type: cell-based
[13] = Toxicity in Caenorhabditis elegans infected with methicillin-resistant Staphylococcus aureus assessed as effect on nematode larvae viability by measuring decrease in formazan production at 3.13 to 1.56 uM after 24 hrs by MTT assay
[14] = test system: Bacillus anthracis; test: Antibacterial activity against NEO-sensitive Bacillus anthracis BA852 after 15 to 20 hrs by CLSI protocol based microdilution assay; assay type: functional; in short: as §1
[15] = test system: Staphylococcus aureus; test: Antibacterial activity against methicillin-resistant Staphylococcus aureus A960649 after 15 to 20 hrs by CLSI protocol based microdilution assay; assay type: functional; in short: as §1
[16] = test system: Staphylococcus aureus; test: Antibacterial activity against methicillin-resistant Staphylococcus aureus M0602 after 15 to 20 hrs by CLSI protocol based microdilution assay; assay type: functional; in short: as §1
[17] = test system: Escherichia coli; test: Antibacterial activity against multidrug-resistant Escherichia coli H4H after 15 to 20 hrs by CLSI protocol based microdilution assay; assay type: functional; in short: as §1
[18] = test system: Ribosomal RNA A-site; test: Displacement of F-NEO from Escherichia coli rRNA-A site after 10 to 20 mins by fluorescence assay; assay type: nucleic-acid assay; in short: as §3
[19] = test system: Staphylococcus aureus; test: Antibacterial activity against NEO-sensitive Staphylococcus aureus 6538 after 15 to 20 hrs by CLSI protocol based microdilution assay; assay type: functional; in short: as §2
[20] = test system: Streptococcus pyogenes; test: Antibacterial activity against NEO-resistant Streptococcus pyogenes C203 after 15 to 20 hrs by CLSI protocol based microdilution assay; assay type: functional; in short: as §1
[21] = test system: Staphylococcus aureus; test: Antibacterial activity against NEO-sensitive Staphylococcus aureus 25923 after 15 to 20 hrs by CLSI protocol based microdilution assay; assay type: functional; in short: as §1
[22] = test system: Staphylococcus aureus; test: Antibacterial activity against NEO-sensitive Staphylococcus aureus NRS77 after 15 to 20 hrs by CLSI protocol based microdilution assay; assay type: functional; in short: as §2

## NC[C@@H]1O[C@H](O[C@H]2[C@@H](O)[C@H](O[C@@H]3[C@@H](O)[C@H](N)C[C@H](N)[C@H]3O[C@H]3O[C@H](CN)[C@@H](O)[C@H](O)[C@H]3N)O[C@@H]2CO)[C@H](N)[C@@H](O)[C@@H]1O [FRAMYCETIN]
[1]
  MIC: 1.56 µM (≈ 0.959 µg/mL)
[2]
  MIC: 200 to 400 µM (≈ 123 to 246 µg/mL)
[3]
  MIC: 1.56 µM (≈ 0.959 µg/mL)
[4]
  MIC: 1.56 µM (≈ 0.959 µg/mL)
[5]
  MIC: 3.2 µM (≈ 1.97 µg/mL)
[6]
  MIC: 6.3 µM (≈ 3.87 µg/mL)
[7]
  MIC: 3.13 µM (≈ 1.92 µg/mL)
[8]
  Activity: 50 to 75%
[9]
  MIC: 400 µM (≈ 246 µg/mL)
[10]
  MIC: 0.78 µM (≈ 0.479 µg/mL)
[11]
  IC50: 76 nM
[12]
  IC50: 139 nM
[13]
  Activity: Non-Toxic
[14]
  MIC: 1.56 µM (≈ 0.959 µg/mL)
[15]
  MIC: 100 µM (≈ 61.5 µg/mL)
[16]
  MIC: > 400 µM
[17]
  MIC: 400 µM (≈ 246 µg/mL)
[18]
  IC50: 87 nM
[19]
  MIC: 3.2 µM (≈ 1.97 µg/mL)
[20]
  MIC: inactive
[21]
  MIC: 1.56 µM (≈ 0.959 µg/mL)
[22]
  MIC: 1.6 µM (≈ 0.983 µg/mL)

Reference: ChEMBL document CHEMBL4330087, “Synthesis, antimicrobial activity, attenuation of aminoglycoside resistance in MRSA, and ribosomal A-site binding of pyrene-neomycin conjugates” (Eur J Med Chem, 2019)
